Blank lines part the entries; values can stand above or below the compound they belong to. Where a SMILES comes first, the peptide text is derived from it. [ ]: non-standard residue; d: D form. pS = N[C@@H](COP(=O)(O)O)C(=O)O
Columns and labels:
[1] = biological target: T1, 14-3-3γ (Homo sapiens, UniProt P61981); test: Isothermal titration calorimetry; format: binding; conditions: 30 °C, pH 7.6
T1 sequence (P61981 1-247): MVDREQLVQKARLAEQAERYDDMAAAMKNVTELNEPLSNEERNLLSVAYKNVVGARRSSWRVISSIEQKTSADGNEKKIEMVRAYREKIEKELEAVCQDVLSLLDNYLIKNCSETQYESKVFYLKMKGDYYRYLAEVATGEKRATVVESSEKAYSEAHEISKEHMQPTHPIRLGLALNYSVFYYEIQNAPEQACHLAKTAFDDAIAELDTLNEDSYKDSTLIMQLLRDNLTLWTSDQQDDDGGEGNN
Method in brief: (§1)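 ITC was run at 30 °C in 20 mM Tris-HCl pH 7.6 with 150 mM NaCl, 0.1 mM EDTA and 2 mM β-mercaptoethanol. 2 μl aliquots of 14-3-3 were injected into a 0.2 ml cell holding the test phosphopeptide: 44 μM peptide titrated with 0.5 mM full-length human 14-3-3γ, or 100 μM peptide titrated with 1 mM 14-3-3σ. Heat of dilution was subtracted before curve fitting. There were at least three repeats with varied concentrations.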

[2] = biological target: T2, 14-3-3σ (Homo sapiens, UniProt P31947); test: Isothermal titration calorimetry; format: binding; conditions: 30 °C, pH 7.6
T2 sequence (P31947 1-231): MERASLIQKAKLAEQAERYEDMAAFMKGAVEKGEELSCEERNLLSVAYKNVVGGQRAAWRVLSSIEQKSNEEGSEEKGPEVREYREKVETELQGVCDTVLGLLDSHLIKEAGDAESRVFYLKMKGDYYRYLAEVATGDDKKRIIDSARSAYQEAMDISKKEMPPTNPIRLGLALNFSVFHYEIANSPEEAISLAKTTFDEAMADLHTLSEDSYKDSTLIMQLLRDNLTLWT
Method in brief: as §1

[3] = biological target: T2, 14-3-3σ; test: AEDANS fluorescence titration of pHSPB6AEDANS by 14-3-3σ; format: binding; conditions: excitation at 336 nm, 4.2 µM pHSPB6AEDANS, 30°C
Method in brief: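 Full-length HSPB6 was phosphorylated at Ser16 by PKA in vitro and moved into 20 mM HEPES pH 7.5 with 100 mM NaCl. It was reduced with 20 mM DTT for 20 min at room temperature, desalted, then labelled with a 6-fold molar excess of 1,5-I-AEDANS (1 h room temperature, then overnight at 4 °C), reaching 90% labelling. Human 14-3-3σ(1-231) was added stepwise with 5 min equilibration at 30 °C. Excitation was 336 nm and emission was read at 488 nm. Curves were buffer-corrected and fitted to a quadratic equation.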

[4] = biological target: T2, 14-3-3σ; test: Fluorescence competition titration; format: binding; conditions: equimolar concentration and 7-fold excess of phosphopeptide; 30°C
[5] = test system: 14-3-3; conditions: in vitro; ref Sudnitsyna et al., 2012; cited from earlier work
[6] = test system: 14-3-3ζ; conditions: ref Sluchanko et al., 2011; cited from earlier work
[7] = test system: 14-3-3 dimer; test: Affinity of pHSPB6 dimer to the 14-3-3 dimer; format: binding, human; conditions: Discussion

stoichiometry of binding (ITC) [1]: one peptide per 14-3-3 subunit
stoichiometry of binding (ITC) [2]: one peptide per 14-3-3 subunit
Compound: CC(C)C[C@H](NC(=O)CNC(=O)[C@@H]1CCCN1C(=O)[C@H](CC(C)C)NC(=O)[C@@H]1CCCN1C(=O)[C@H](C)NC(=O)[C@H](COP(=O)(O)O)NC(=O)[C@H](C)NC(=O)[C@H](CCCNC(=N)N)NC(=O)[C@H](CCCNC(=N)N)NC(=O)[C@H](CC(C)C)NC(=O)[C@@H](N)Cc1c[nH]c2ccccc12)C(=O)N[C@@H](CCCCN)C(=O)O [phosphopeptide 11-23] (H-WLRRA[pS]APLPGLK-OH)

fluorescence peak shift upon titration with 14-3-3σ [3]: shifted from 486 to 479 nm
Compound: pHSPB6^AEDANS: phosphorylated full-length HSPB6 stoichiometrically labeled at its unique Cys46 residue with 1,5-I-AEDANS
14-3-3σ/pHSPB6AEDANS interaction in the presence of phosphopeptide [4]: resulted in a saturable curve (Fig.2b), suggestive of a retained 14-3-3σ/pHSPB6^AEDANS interaction

Compound: phosphocofilin: phosphocofilin, 14-3-3 complex partner
direct 14-3-3/phosphocofilin interaction [5]: could not be confirmed in vitro

Compound: pHSPB6: phosphorylated small heat shock protein HSPB6 (HSP20)
affinity to 14-3-3ζ [6]: micromolar affinity
apparent affinity to the 14-3-3 dimer [7]: submicromolar apparent affinity

From paper PMC5321513 (Structure (London, England : 1993), 2017)
